# Shown are actives, neighbours in structure and some others; about 5.9% of the full set was active somewhere.
# KDM4C inh = inhibitors of GASC-1 (KDM4C) histone demethylase, primary screen, biochemical, single concentration HTS; Lysine-specific demethylase 4C (Homo sapiens), Q9H3R0; GST-KDM4C 2-372, H3K9me3 peptide, LANCE TR-FRET; inhibition, % at 12.5 µM; 96,000 compounds, 0.15% hits; AID 720574, 2013;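 active = mean replicate inhibition above about 25%, with at least 55% of replicates also reaching it, limit read from the data, passing the limit was not always enough; inconclusive = only one of those two conditions met; inactive = neither condition met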
#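 Compound: one test concentration per compound; Material: GST-GASC-1 enzyme fragment 2-372; Amount: GASC-1 enzyme at 10 nM final in reaction; Also added: H3K9me3 peptide substrate, Fe(II), 2-oxoglutarate; Technique: LANCE TR-FRET; Times: 30 min demethylation and 1 h detection at room temperature.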
# Pf Dd2 inh = P. falciparum Dd2 growth inhibitors, primary screen, SYBR Green fluorescence, single dose replicates; 72 h; hits give low values; activity change, % at 10 µM; 94,000 compounds, 2.3% hits; in the data active = activity change below about -80%; inconclusive = no clear call, values can overlap the other calls
# IDH1 mut inh = inhibitors of IDH1 R132H reductase, primary screen, biochemical, plate reader, single point; inhibition, % at 10 µM; AID 624101, 2012; Isocitrate dehydrogenase [NADP] cytoplasmic (Homo sapiens), O75874; diaphorase/resazurin fluorescence, 60 min; 70,000 compounds, 0.18% hits; in the data active = inhibition above about 34%; inconclusive = no clear call, values can overlap the other calls; inactive = below about 11%;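 note: 0% = DMSO and 100% = no enzyme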
# Target sequence (O75874 whole entry R132H): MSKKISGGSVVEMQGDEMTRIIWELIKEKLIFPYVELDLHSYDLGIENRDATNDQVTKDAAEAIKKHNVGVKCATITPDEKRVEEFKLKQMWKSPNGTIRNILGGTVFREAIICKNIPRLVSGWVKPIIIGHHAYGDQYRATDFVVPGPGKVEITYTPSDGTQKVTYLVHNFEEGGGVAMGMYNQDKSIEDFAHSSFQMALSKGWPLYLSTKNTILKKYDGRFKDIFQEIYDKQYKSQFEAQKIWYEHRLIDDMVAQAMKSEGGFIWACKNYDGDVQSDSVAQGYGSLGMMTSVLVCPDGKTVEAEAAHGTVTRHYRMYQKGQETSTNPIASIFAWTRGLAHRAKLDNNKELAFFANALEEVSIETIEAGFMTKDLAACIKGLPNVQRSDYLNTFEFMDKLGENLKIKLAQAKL
# T cruzi growth-1 = T. cruzi intracellular proliferation inhibitors, primary screen, cell-based, beta-gal Tulahuen parasites, NIH3T3 host, luminescence | T. cruzi beta-gal in NIH3T3, GalScreen luminescence, 90 h | inhibition, % at 8.34 µM | 77,000 compounds, 5.9% hits | AID 624255, 2012;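 active = mean inhibition above about 93%, with at least 55% of replicates each passing it, limit read from the data, passing the limit was not always enough; inconclusive = only one of those two conditions holds; inactive = neither condition holds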
# T cruzi growth-2 = T. cruzi intracellular proliferation inhibitors, confirmation, cell-based, NIH3T3 host, beta-gal parasite, luminescence, cherry-pick. shares compounds with T cruzi growth-1. T. cruzi beta-gal in NIH3T3, GalScreen luminescence, 90 h. inhibition, % at 8.35 µM. 5,600 compounds, 72% hits. AID 651739, 2012;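 active = mean replicate inhibition above about 95% and at least 55% of replicates individually reaching it, limit read from the data; inconclusive = only one of the two criteria is met; inactive = neither criterion is met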
# T cruzi growth-3 = inhibitors of intracellular T. cruzi replication, confirmation, NIH3T3 host cells, beta-gal parasites, cherry-pick, set 2. AID 651740, 2012. T. cruzi beta-gal in NIH3T3, GalScreen luminescence, 90 h. 5,600 compounds, 21% hits. inhibition, % at 2.09 µM. shares compounds with T cruzi growth-1;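 active = mean inhibition above about 95%, with at least 55% of replicates also reaching it, limit read from the data; inconclusive = meets just one of the two conditions; inactive = meets neither condition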;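 note: plate controls were neutral control median for no effect and positive control median for full effect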
# NIH3T3 tox = cytotoxicity in mouse NIH/3T3 fibroblasts, confirmation, cytotoxicity control for T. cruzi proliferation inhibitor project, cell-based, cherry-pick, single point. 5,600 compounds, 14% hits. shares compounds with T cruzi growth-1. NIH/3T3 viability, CellTiter-Glo ATP luminescence, 90 h. cytotoxicity (signal decrease), % at 8.35 µM;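 active = mean signal decrease across replicates above about 35% based on untreated-well scatter, with enough replicates individually passing, limit read from the data; inconclusive = no rule stated though some were filed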;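 note: 0% = median of neutral control wells and 100% = median of positive control wells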
# NIH3T3 tox 2 = NIH/3T3 fibroblast cytotoxicity, confirmation, cytotoxicity control, cell-based, cherry-pick, single point, set 2; shares compounds with T cruzi growth-1; NIH/3T3 viability, CellTiter-Glo ATP luminescence, 90 h; inhibition, % at 24.9 µM; 5,600 compounds, 56% hits;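 active = mean loss of cell viability signal at or above a set limit, and enough replicates individually reaching it; inconclusive = meets only the mean limit or only the replicate share; inactive = meets neither condition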;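 note: 0% = median of neutral control wells and 100% = median of positive control wells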
# Active calls of the source: *; u = inconclusive; x = no result shown.
SMILES,KDM4C inh,Pf Dd2 inh,IDH1 mut inh,T cruzi growth-1,T cruzi growth-2,T cruzi growth-3,NIH3T3 tox,NIH3T3 tox 2
COc1cccc(S(=O)(=O)N(C)C[C@@H]2Oc3ncc(-c4cccc(C(=O)N(C)C)c4)cc3C(=O)N([C@@H](C)CO)C[C@H]2C)c1,-1,-65,-31,8,x,x,x,x
FC(F)(F)c1ccc2nc(SCc3ccc(Br)cc3)[nH]c2c1,x,x,5,x,x,x,x,x
Cc1ccc(OCC(=O)Nc2cccc(-c3nc4cc(Cl)ccc4o3)c2C)c(C)c1,x,x,0,x,x,x,x,x
Cc1noc(C)c1S(=O)(=O)Nc1ccc2c(c1)C(=O)N([C@@H](C)CO)C[C@@H](C)[C@H](CN(C)C(=O)Nc1ccc(C(F)(F)F)cc1)OCCCC[C@@H](C)O2,0,-14,2,106,x,x,x,x
CC(C)CC#Cc1ccc2c(c1)O[C@H](CN(C)C(=O)NC1CCCC1)[C@H](C)CN([C@@H](C)CO)S2(=O)=O,0,10,4,120*,110*,79,20,81*
O=C(C1CCC1)N1CCCCN2[C@H](CO)[C@@H](c3ccc(-c4ccncc4)cc3)[C@H]2C1,15,26,x,98*,100*,16,-7,5
O=C(C[C@H]1CC[C@H]2[C@@H](COC[C@H](O)CN2Cc2cc(F)ccc2F)O1)N[C@@H]1CCN(Cc2ccccc2)C1,-1,-60,x,96*,80,58,1,u
Cc1cc(OCC(=O)Nc2cccc(C(=O)O)c2)cc(C)c1Cl,x,x,1,x,x,x,x,x
COc1ccc(-c2cc(C(F)(F)F)n3nc(C(=O)N(C)Cc4cnn(C)c4C)cc3n2)cc1OC,x,x,0,x,x,x,x,x
O=C(c1cccnc1)N1CC(=O)N2[C@H](C1)[C@H](c1ccc(-c3ccc(F)cc3)cc1)[C@@H]2CO,3,-24,x,x,x,x,x,x
COc1ccc(S(=O)(=O)N(C)C[C@H]2OCCCC[C@@H](C)Oc3ccc(NC(=O)Nc4cccc5ccccc45)cc3C(=O)N([C@@H](C)CO)C[C@@H]2C)cc1,-5,-70,0,79,x,x,x,x
Cn1cnc(S(=O)(=O)N2CCCCN3[C@H](C2)[C@@H](c2ccc(-c4cccc(F)c4)cc2)[C@@H]3CO)c1,0,34,x,103*,96*,5,6,u
O=C(C[C@H]1CC[C@@H]2[C@H](COC[C@@H](O)CN2Cc2ccccc2)O1)N[C@@H]1CCN(Cc2ccccc2)C1,2,-32,x,81,x,x,x,x
Cc1cc(C)c(C)c(Cn2c(CCCO)nc3ccccc32)c1C,x,x,0,x,x,x,x,x
Cc1ccc2c(C)c(C(=O)Nc3ccc(S(=O)(=O)Nc4ncccn4)cc3)oc2c1,x,x,0,x,x,x,x,x
CS(=O)(=O)Nc1ccc2c(c1)[C@H]1C[C@@H](CC(=O)NCc3ccncc3)O[C@@H](CO)[C@H]1O2,1,19,0,107*,-2,-12,-3,-4
CN1c2ccc(-c3cccc(C#N)c3)cc2[C@@H]2[C@@H](CCN2C(=O)CC2CC2)[C@H]1CO,0,8,x,96,x,x,x,x
Cc1ccccc1S(=O)(=O)N1CCCCN2[C@H](C1)[C@H](c1ccc(-c3ccccc3)cc1)[C@@H]2CO,x,2,x,107*,102*,75,0,48*
C[C@@H]1CN([C@H](C)CO)C(=O)Cc2cc(NS(=O)(=O)c3ccc(Cl)cc3)ccc2O[C@H]1CN(C)Cc1ccccc1,0,2,0,100*,110*,103*,7,16
C[C@@H]1CN([C@H](C)CO)S(=O)(=O)c2ccc(-c3ccncc3)cc2O[C@H]1CN(C)C(=O)Nc1ccc(F)cc1,1,-11,5,101*,90,84,-17,75*
C[C@@H]1CN([C@@H](C)CO)C(=O)c2cc(NC(=O)Nc3ccccc3)ccc2O[C@@H](C)CCCCO[C@H]1CN(C)S(=O)(=O)c1ccccc1,0,x,0,x,x,x,x,x
N#Cc1cccc(-c2ccc([C@H]3[C@H](CO)N4CCCCN(C(=O)Nc5ccc(F)cc5)C[C@@H]34)cc2)c1,-1,4,x,102*,104*,66,21,105*
Cc1noc(C)c1S(=O)(=O)Nc1ccc2c(c1)C(=O)N([C@H](C)CO)C[C@H](C)[C@H](CN(C)C(=O)Nc1ccccc1)OCCCC[C@H](C)O2,-1,-35,1,37,x,x,x,x
COc1cc(O)c2c(c1)CCc1cc(OC)c(OC)cc1-2,x,x,0,x,x,x,x,x
CCC(=O)N1CC2(C1)CN(Cc1ccc(Cl)cc1)[C@H](CO)c1[nH]c3cc(OC)ccc3c12,-1,u,x,x,x,x,x,x
SMILES,KDM4C inh,Pf Dd2 inh,IDH1 mut inh,T cruzi growth-1,T cruzi growth-2,T cruzi growth-3,NIH3T3 tox,NIH3T3 tox 2
CNC[C@@H]1Oc2cc(C#CCC3CCCC3)ccc2S(=O)(=O)N([C@@H](C)CO)C[C@@H]1C,-2,-66,0,u,87,71,51*,106*
C[C@@H]1CN([C@@H](C)CO)C(=O)c2cccc(N(C)C)c2O[C@@H]1CN(C)Cc1ccc(C(=O)Nc2ccccc2N)cc1,x,-82*,x,113*,104*,42,31,73*
Cc1ccc(S(=O)(=O)N(C)CC(=O)Nc2ccc(C(F)(F)F)cc2)cc1,x,x,0,x,x,x,x,x
COc1ccccc1-c1ccc2c(c1)[C@@H]1[C@@H](CCN1C(=O)C1CCOCC1)[C@H](CO)N2,0,-23,x,97*,102*,72,-23,-30
COc1ccc(C(=O)CC2(O)C(=O)N(CCCC#N)c3ccccc32)c(OC)c1 (stereo not given),x,x,0,x,x,x,x,x
CC1=CCC(C(=O)O)C(C(=O)Nc2ccccc2NC(=O)c2ccc(C(F)(F)F)cc2)C1 (stereo not given),x,x,0,x,x,x,x,x
C[C@@H]1CN([C@@H](C)CO)S(=O)(=O)c2ccc(-c3ccccc3)cc2O[C@@H]1CN(C)CC1CC1,-2,-44,1,71,x,x,x,x
COc1cccc(-c2ccc([C@H]3[C@@H](CO)N(C(=O)Cc4ccccc4)[C@H]3C#N)cc2)c1,-2,-73,x,97*,96*,99*,21,37*
O=C(C[C@H]1CC[C@H]2[C@@H](COC[C@@H](O)CN2Cc2ccc(Oc3ccccc3)cc2)O1)N1CCN(c2ccccc2)CC1,-1,-76,x,127*,101*,57,-32,104*
CC(C)CC#Cc1ccc2c(c1)O[C@H](CN(C)C(=O)C1CC1)[C@H](C)CN([C@@H](C)CO)S2(=O)=O,-1,-44,x,94,x,x,x,x
